Hsp70 act: Hsp70 transcriptional activators, primary screen, cell-based, HeLa, Hsp70 promoter luciferase, luminescence, 10 µM. HeLa Hsp70 promoter luciferase reporter; scaled: vehicle 0, proteasome-inhibitor control 100%. hit rate 0.04% among 200,000. activation, % at 10 µM;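 active means activation above the mean across all tested compounds plus 3 SD, cutoff set per campaign, cut at about 5.5% in these data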
S1P3 antagonist: S1P3 receptor antagonists, primary screen, cell-based. Sphingosine 1-phosphate receptor 3 (Homo sapiens), Q99500. AID 485, 2006. CHO S1P3 NFAT-BLA reporter, FRET fluorescence, antagonist mode. hit rate 0.27% among 170,000. inhibition, % at 4.98 µM;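 active means inhibition above the plate cutoff, the mean inhibition of test wells on that plate plus 3 SD, cut at about 28% in these data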;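 further: cells challenged with S1P at its EC80 of 0.8 µM; blue over green emission ratio from cleaved BLA substrate after 4 h stimulation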
Target sequence (Q99500 whole entry, looked up): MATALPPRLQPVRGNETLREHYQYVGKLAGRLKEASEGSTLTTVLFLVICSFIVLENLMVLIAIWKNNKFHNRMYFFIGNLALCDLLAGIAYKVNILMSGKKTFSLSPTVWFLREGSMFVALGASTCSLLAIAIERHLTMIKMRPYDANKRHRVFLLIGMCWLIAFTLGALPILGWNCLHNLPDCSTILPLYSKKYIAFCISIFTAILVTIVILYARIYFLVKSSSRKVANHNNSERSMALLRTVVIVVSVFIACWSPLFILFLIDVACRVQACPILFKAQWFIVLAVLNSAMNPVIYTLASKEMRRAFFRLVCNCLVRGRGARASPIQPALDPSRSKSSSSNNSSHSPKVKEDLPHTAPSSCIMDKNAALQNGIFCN
CHOP inh: inhibitors of CHOP promoter induction, primary screen, cell-based, unfolded protein response, luciferase reporter; CHO-K1 CHOP-promoter luciferase, tunicamycin-induced, 15-18 h; inhibition, % at 10 µM; hit rate 3.8% among 220,000;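 active means compounds that reduced the stress-induced luciferase reporter signal by more than about 70% of percent inhibition, limit read from the data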
MDM2 E3 inh: MDM2-luciferase reporter signal enhancers, primary screen, MDM2 E3 ligase inhibitor project, cell-based, luminescence, 1536-well. E3 ubiquitin-protein ligase Mdm2 (Homo sapiens), Q00987. cell-based MDM2 ubiquitination luciferase reporter, 2 h; 0 = plate control, 100 = twice control, blank-subtracted. signal enhancement, % at 5 µM. hit rate 0.11% among 210,000;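 active means signal enhancement of 30% or more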;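 further: luminescence tracks abundance of the self-degrading MDM2-luciferase fusion protein; higher signal means inhibition of MDM2 E3 ligase activity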
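Timing – 2 h compound exposure at 37 °C · Assay system – mammalian cells stably expressing self-ubiquitinating, self-degrading MDM2 E3–luciferase fusion · Amount – 2000 cells seeded into each well · Measure – % luminescence enhancement versus blank-corrected plate control mean · Measured by – SteadyLite luminescence, 15 min reagent step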
Large screens that a line does not name were inactive. Compounds with a hit are over-represented: about 4% of the library has one in this group of screens.

O=C(NC(=S)Nc1ccc(Cc2ccncc2)cc1)c1ccc(F)cc1	none
COc1cccc(N2CCN(c3ncnc4c3cnn4-c3ccc(C)cc3C)CC2)c1	CHOP inh 98
Cc1ccc(Cn2ncc3c(N4CCN(c5ccc(C)cc5)CC4)ncnc32)cc1	none (no result: S1P3 antagonist)
CC(=O)c1ccc(NC(=S)Nc2ccc(Br)c(Cl)c2)cc1	none
Cc1ccc(/C=N/Nc2nc(Cl)c(Cl)cc2Cl)s1	CHOP inh 82.5 (no result: S1P3 antagonist)
CCN(CCNC(=O)C1CCN(Cc2nc(-c3cccc(Cl)c3)oc2C)CC1)c1ccccc1	CHOP inh 95
Cc1ccccc1CCN(C(=O)Cn1nnc2ccccc21)C(C(=O)NCC1CCCO1)c1nc2ccccc2n1C (stereo unspecified)	CHOP inh 82
CCN=C1SC(CC(=O)Nc2ccc(C(F)(F)F)cc2)C(=O)N1CC (stereo unspecified)	CHOP inh 82.2
O=C1CC(O)(C(F)(F)F)Oc2c1ccc1ccccc21 (stereo unspecified)	CHOP inh 89
O=C(CCCN1C(=O)/C(=C/c2ccccc2Cl)SC1=S)NNC(=O)c1ccc(Cl)cc1Cl	CHOP inh 95 (no result: Hsp70 act, MDM2 E3 inh)
NC(=O)c1c(NC(=O)c2cccs2)sc2c1CCCCCC2	S1P3 antagonist 54
COc1cc(OC)cc(-c2cc3nc(C)c(CCC(=O)O)c(C)n3n2)c1	CHOP inh 95
COc1ccc(CCNC(=O)c2ccc(-c3ccc([N+](=O)[O-])cc3)o2)cc1OC	none
Cc1nc(Nc2ccccc2)[nH]c(=O)c1CCC(C)C	CHOP inh 89.1
CCOC(=O)c1c(NC(=O)CSc2c[nH]c3ccccc23)sc2c1CCCC2	CHOP inh 76 (no result: MDM2 E3 inh)
COCCN(C(=O)CCc1nnc(CCc2c[nH]c3ccccc23)o1)C(C)C	none
CCN(Cc1ccccc1)S(=O)(=O)c1ccc(C(=O)Nc2nnc(-c3ccccc3OC)o2)cc1	CHOP inh 85
CC(C)=CC(=O)NCCc1ccccc1	CHOP inh 85
O=C(NCc1ccco1)c1ccc(N2CCCCC2)c([N+](=O)[O-])c1	CHOP inh 70.5
CCc1ccc(NC(=O)c2cnc(N3CCN(c4ccccn4)CC3)c3ccccc23)cc1	CHOP inh 74.9
CC1CCN(C(=O)c2[nH]cnc2C(=O)N[C@@H](C)C(=O)OCc2ccccc2)CC1	none (no result: Hsp70 act, S1P3 antagonist)
N#Cc1c(-c2ccccc2)c(-c2ccccc2)nn(CC(=O)NNC(=O)Nc2ccc(Cl)c(Cl)c2)c1=O	none (no result: S1P3 antagonist)
O=C(CSc1nnc(-c2ccccc2)c(-c2ccccc2)n1)N1CCOCC1	CHOP inh 72 (no result: S1P3 antagonist)
Cc1ccc(C)c(N2CCN(C(=O)c3csc(C)c3C)CC2)c1	none
N#Cc1c2c(c(Nc3ccc(O)cc3)n3c1nc1ccccc13)CCC2	none
CCOc1ccc(-c2nnc3ccc(SC(C)C)nn23)cc1	none
COc1ccc(/C=N/Nc2nnc(-c3ncc[nH]3)c3ccccc23)cc1	none (no result: S1P3 antagonist)
COc1ccc(Cn2c(CCC(=O)Nc3ccccc3)nc3cccnc32)cc1	none (no result: S1P3 antagonist)
COc1cccc(/C=N/N2CCN(c3ccccc3OC)CC2)c1	CHOP inh 76 (no result: S1P3 antagonist)
O=C(O)C1Cc2ccccc2CN1C(=O)CSc1nnc2ccccn12 (stereo unspecified)	none
Cc1cc(C(=O)COC(=O)C2COc3ccccc3O2)c(C)n1CC1CCCO1 (stereo unspecified)	CHOP inh 77.4
Cc1c(-c2ccccc2)sc2nc[nH]c(=S)c12	none
COc1cc(C(=O)NNC(=O)c2cc(C)[nH]n2)cc(OC)c1OC	none
CC1(C)NC(=O)N(CC(=O)OCC(=O)Nc2cccc(S(N)(=O)=O)c2)C1=O	none
Cc1ccc(O)c(C(=O)CC(=O)c2ccccc2Cl)c1	CHOP inh 103
CC(NC(=O)C(=O)N/N=C/c1ccccc1)c1ccccc1 (stereo unspecified)	CHOP inh 71
Cc1ccc(C(=O)N[C@H](C(=O)Nc2cc(Cl)cc(Cl)c2)C(C)C)cc1	none
Cc1ccccc1/C=C1\OC(=O)c2ccccc21	CHOP inh 86.9 (no result: S1P3 antagonist)
CN1CCN(c2ccc(S(=O)(=O)N3CCCCC3)cc2NC(=O)c2ccc(F)cc2F)CC1	none
Cc1cc(Nc2ccccc2)nn1C(=O)c1ccc(Cl)cc1	CHOP inh 77 (no result: S1P3 antagonist)
O=C(CSc1nnc(Cc2csc(Nc3cccc(Cl)c3)n2)o1)N1CCc2ccccc21	CHOP inh 89
COc1ccc(OCC(=O)O/N=C(\N)Cc2ccc(Cl)cc2Cl)cc1	CHOP inh 81 (no result: S1P3 antagonist)
Cc1cc(C)c(NC(=O)CSc2nc(COc3ccccc3)nc3ccccc23)c(C)c1	CHOP inh 91 (no result: S1P3 antagonist)
O=C(NC1CCCCC1)C(c1ccccc1)N1CCc2ccccc21 (stereo unspecified)	none (no result: S1P3 antagonist)
Cc1ccc(OCC(=O)NNC(=O)CSc2ncnc3sc(C)c(C)c23)cc1	CHOP inh 89
COC(=O)Cn1c(=NC(=O)c2cc(-c3cccs3)nc3ccccc23)sc2cc(S(N)(=O)=O)ccc21	none
O=C(CN1CCN(S(=O)(=O)c2ccc(Br)cc2)CC1)N/N=C/c1ccco1	none
Cc1ccc(C(=O)CC(=O)COc2ccc(Cl)cc2)cc1	CHOP inh 93
CCCCNc1n[n+](C)c(-c2cccc(C)c2)s1	MDM2 E3 inh 35 (no result: Hsp70 act, S1P3 antagonist)
Cc1nnsc1SCCNC(=O)Nc1ccc(Cl)cc1	none
COc1ccc(Nc2cc(=O)n(C3CCCCC3)c(=O)[nH]2)c(OC)c1	none
c1ccc(-c2cc3ccccc3nc2N2CCCC2)cc1	none (no result: S1P3 antagonist)
Cn1ncc(C#N)c1/N=C/N(Cc1ccccc1)Cc1ccccc1	CHOP inh 89
O=C(Nc1cccc(S(=O)(=O)Nc2ccc(Cl)cc2)c1)c1ccc(Cl)nc1	CHOP inh 72.7
Cc1cccc(N2CCN(C(c3cccs3)c3nnnn3C(C)(C)C)CC2)c1C (stereo unspecified)	CHOP inh 77 (no result: S1P3 antagonist)
O=S(Cc1ccc(Br)cc1)Cc1nnc(SCc2c(F)cccc2Cl)n1-c1ccccc1 (stereo unspecified)	CHOP inh 74.3
O=C(Nc1ccc(Cl)c(Cl)c1)N(Cc1cccnc1)Cc1ccco1	none
COc1cc(NC(=S)NCc2ccc(S(N)(=O)=O)cc2)c(OC)cc1Cl	none
CC(NC(=O)COC(=O)c1cn(-c2ccccc2)nc1-c1cccs1)c1ccccc1 (stereo unspecified)	CHOP inh 90 (no result: S1P3 antagonist)
O=C(CCN1C(=O)C2C3C=CC(C3)C2C1=O)Nc1ccc2c(c1)OCO2 (stereo unspecified)	none
Cn1c(=O)cc(OCC(=O)NCc2cccs2)c2ccccc21	MDM2 E3 inh 35.3
Cc1ccc(NS(=O)(=O)c2cc([N+](=O)[O-])ccc2NNC(=S)Nc2cc(C)ccc2C)c(C)c1	CHOP inh 89
O=[N+]([O-])c1cc2oc3c(c2c(C=NCc2ccncc2)c1O)CCCC3	none
Cn1c(=O)c2[nH]c(N3CCN(c4ccccc4)CC3)nc2n(C)c1=O	none (no result: MDM2 E3 inh)

Screens from PubChem BioAssay.
